Data reported in ChEMBL document CHEMBL4024792, “(N-Hydroxycarbonylbenylamino)quinolines as Selective Histone Deacetylase 6 Inhibitors Suppress Growth of Multiple Myeloma in Vitro and in Vivo” (J Med Chem, 2018).
Calls of active or inactive are those of the source. The calls are words filed in the database; no cut-off is given here.

Experiments:
RPMI-8226 [1] = assay: Cell cycle arrest in human RPMI8226 cells assessed as accumulation at sub-G1 phase at 5 uM after 24 hrs by propidium iodide staining based flow cytometry (reference value: 12.25%); format: functional
RPMI-8226 [2] = assay: Cell cycle arrest in human RPMI8226 cells assessed as accumulation at G0/G1 phase at 5 uM after 24 hrs by propidium iodide staining based flow cytometry (reference value: 44.67%); format: functional
RPMI-8226 [3] = assay: Cell cycle arrest in human RPMI8226 cells assessed as accumulation at G2/M phase at 5 uM after 24 hrs by propidium iodide staining based flow cytometry (reference value: 23.94%); format: functional
U-266 = assay: Cell cycle arrest in human U266 cells assessed as accumulation at S phase at 5 uM after 24 hrs by propidium iodide staining based flow cytometry (reference value: 14.05%); format: functional
NCI-H929 [4] = assay: Cell cycle arrest in human NCI-H929 cells assessed as accumulation at G0/G1 phase at 5 uM after 24 hrs by propidium iodide staining based flow cytometry (reference value: 49.39%); format: functional
NCI-H929 [5] = assay: Cell cycle arrest in human NCI-H929 cells assessed as accumulation at G2/M phase at 5 uM after 24 hrs by propidium iodide staining based flow cytometry (reference value: 31.63%); format: functional
RPMI-8226 [6] = assay: Cell cycle arrest in human RPMI8226 cells assessed as accumulation at G0/G1 phase at 5 uM after 24 hrs in presence of bortezomib by propidium iodide staining based flow cytometry (reference value: 44.67%); format: functional
RPMI-8226 [7] = assay: Cell cycle arrest in human RPMI8226 cells assessed as accumulation at S phase at 5 uM after 24 hrs in presence of bortezomib by propidium iodide staining based flow cytometry (reference value: 19.53%); format: functional
NCI-H929 [8] = assay: Cell cycle arrest in human NCI-H929 cells assessed as accumulation at sub-G1 phase at 5 uM after 24 hrs in presence of bortezomib by propidium iodide staining based flow cytometry (reference value: 5.59%); format: functional
NCI-H929 [9] = assay: Cell cycle arrest in human NCI-H929 cells assessed as accumulation at G0/G1 phase at 5 uM after 24 hrs in presence of bortezomib by propidium iodide staining based flow cytometry (reference value: 49.39%); format: functional
NCI-H929 [10] = assay: Induction of apoptosis in human NCI-H929 cells at 5 uM after 24 hrs by Annexin V/propidium iodide staining based flow cytometry; format: functional, cell-based
RPMI-8226 [11] = assay: Induction of apoptosis in human RPMI8226 cells at 5 uM after 24 hrs in presence of bortezomib by Annexin V/propidium iodide staining based flow cytometry; format: functional, cell-based
RPMI-8226 [12] = assay: Antitumor activity against human RPMI8226 cells xenografted in nude mouse assessed as tumor growth inhibition at 30 mg/kg, iv or ip administered for 5 days followed by 2 days off for 35 days cotreated with bortezomib relative to control; format: functional; details: read-out: TGI
Procedure, shortened: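 RPMI 8226 cells (1 × 10^7) implanted s.c. in eight-week-old male nude mice. At mean tumor volume 200 mm3, mice randomized into four groups (n = 8). Caliper measurement every 3–4 days, volume L×W²/2. %TGI computed from treated versus control volume changes relative to time 0.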

Mus musculus [13] = assay: Toxicity in nude mouse xenografted with human RPMI8226 cells assessed as change in body weight at 30 mg/kg, iv or ip administered for 5 days followed by 2 days off for 35 days; format: organism-based; details: in vivo
Procedure, shortened: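 Male 8-week nude mice implanted sc with 1×10^7 RPMI 8226 cells, randomized at ~200 mm3 (n = 8). […] Vehicle: 0.5% EtOH/0.5% Cremophor in 5% dextran.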

Mus musculus [14] = assay: Toxicity in Balb/c mouse assessed as change in body weight at 50 to 200 mg/kg, ip administered once daily for 1 week measured for 1 week; format: organism-based; details: in vivo, 168 h
Procedure, shortened: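 Male 8-week balb/c mice, ten per dose, given compound ip once daily for 7 days at 50, 100 or 200 mg/kg, then monitored one week. Body weight recorded over 14 days. MTD = highest dose with no drug-related moribund state or death and weight loss under 20%.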

[15] = Apparent permeability from basolateral to apical side in human Caco2 cells assessed as drug recovery at 10 uM after 2 hrs by LC-MS/MS analysis; format: ADME, cell-based; details: Caco-2, read-out: Drug recovery
Procedure, shortened: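 Caco-2 cells seeded at 8.4 × 10^4 cells/cm2 on polycarbonate inserts for 21 days. For A→B, donor was apical (HBSS/MES pH 6.5, 10 µM compound) and receiver basolateral (HBSS/HEPES pH 7.4). For B→A, donor was basolateral (HBSS/HEPES pH 7.4, 10 µM) and receiver apical (HBSS/MES pH 6.5). Incubated at 37 °C for 2 h. Receiver sampled at 30, 60, 90 and 120 min, donor at 0 and 120 min.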

Salmonella typhimurium = assay: Mutagenicity in Salmonella typhimurium TA98 assessed as increase in number of revertant colonies at 3 to 3000 ug/plate in presence of S9 fraction by Ames test; format: toxicity; details: salmonella enterica subsp. enterica serovar typhimurium
Procedure, shortened: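 Ames test, TA98 and TA100. Overnight broth cultures preincubated 20 min at 35-37 °C with compound (DMSO stock) plus Aroclor 1254-induced rat liver S9 mix or PBS, then plated in top agar with 0.05 mM histidine/biotin. Final 3-3000 µg/plate; revertants counted after 72 h at 37 °C. ≥3-fold over vehicle = mutagenic; ≤50% = cytotoxic.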

For `O=C(NO)c1ccc(CNc2cccc3cccnc23)cc1`, the Activity (RPMI-8226 [1]) was 12.88%, the Activity (RPMI-8226 [2]) was 41.95% and the Activity (RPMI-8226 [3]) was 31.53%. For the same compound, the Activity (U-266) was 6.12%, the Activity (NCI-H929 [4]) was 35.59% and the Activity (NCI-H929 [5]) was 31.28%. It also gave an Activity (RPMI-8226 [6]) of 6.3%, an Activity (RPMI-8226 [7]) of 2.46% and an Activity (NCI-H929 [8]) of 74.13%. For the same compound, the Activity (NCI-H929 [9]) was 15.77%, the Activity (NCI-H929 [10]) was “Active” and the Activity (RPMI-8226 [11]) was “Active”. For the same compound, the inhibition in vivo at 30 mg/kg (RPMI-8226 [12]) was 86.2%, the Activity (Mus musculus [13]) was “Non-Toxic” and the Activity (Mus musculus [14]) was “Non-Toxic”. The recovery at 2 h, 10 µM [15] was 69% and the Activity (Salmonella typhimurium) was “Non-Toxic”.
